ChEMBL document CHEMBL1156704, “Angiotensin II--AT1 receptor antagonists: design, synthesis and evaluation of substituted carboxamido benzimidazole derivatives” (Eur J Med Chem, 2008)

Experiments:
[1] = target: T1, Type-1 angiotensin II receptor A (Rattus norvegicus, UniProt P25095); assay: (§1) Antagonist activity at AT1 receptor in rat aorta; type: functional, tissue-based; conditions: read-out: pA2 (converted)
T1 sequence (P25095 whole entry): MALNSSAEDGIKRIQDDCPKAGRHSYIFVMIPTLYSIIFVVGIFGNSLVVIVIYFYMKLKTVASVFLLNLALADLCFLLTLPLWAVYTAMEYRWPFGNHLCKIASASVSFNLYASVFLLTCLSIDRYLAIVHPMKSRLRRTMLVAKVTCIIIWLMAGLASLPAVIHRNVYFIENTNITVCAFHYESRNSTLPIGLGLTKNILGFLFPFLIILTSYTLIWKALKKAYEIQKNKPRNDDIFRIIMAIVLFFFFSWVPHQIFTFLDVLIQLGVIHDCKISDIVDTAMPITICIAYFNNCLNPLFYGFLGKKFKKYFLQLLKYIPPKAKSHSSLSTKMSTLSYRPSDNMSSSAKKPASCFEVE

[2] = target: T2, Type-1 angiotensin II receptor A (Rattus norvegicus) (UniProt P25095); assay: as §1; type: functional, tissue-based
T2 sequence (whole entry): T1 sequence (P25095 whole entry)

Rattus norvegicus [3] = assay: Antihypertensive activity against desoxycortisone-induced hypertension in rat assessed as decrease in mean arterial blood pressure at 3 mg/kg, ip; type: functional, Artery; conditions: route intraperitoneal
How it was run: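 Hypertension induced in rats with desoxycortisone acetate 40 mg kg-1 s.c. Mean arterial blood pressure recorded through a carotid artery cannula connected to a pressure transducer. Test agents were given intraperitoneally. The dose-finding series used 0.1–30.0 mg kg-1, and the remaining agents were tested at 1.0, 3.0 and 10.0 mg kg-1.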

Rattus norvegicus [4] = assay: Antihypertensive activity against desoxycortisone-induced hypertension in rat assessed as decrease in mean arterial blood pressure at 5 mg/kg, ip; type: functional, Artery; conditions: route intraperitoneal

CCCCC(=O)Nc1ccc2c(c1)nc(CCCC)n2Cc1ccc(-c2ccccc2C(=O)O)cc1 gave a Kb [1] of 398 nM, a pA10 [2] of 3.7 and an Activity (Rattus norvegicus [3]) of 21.7 mmHg.
In the case of CCCCc1nc(Cl)c(CO)n1Cc1ccc(-c2ccccc2-c2nnn[nH]2)cc1 [LOSARTAN], the pA10 [2] is reported as 6.5 and the Activity (Rattus norvegicus [4]) is reported as 29.7 mmHg.
Work on CCCCc1nc2cc(NC(=O)CC)ccc2n1Cc1ccc(-c2ccccc2C(=O)O)cc1 yielded a Kb [1] of 20 nM, a pA10 [2] of 4.7 and an Activity (Rattus norvegicus [3]) of 36.2 mmHg.
With CCCCc1nc2cc(NC(=O)c3ccccc3Cl)ccc2n1Cc1ccc(-c2ccccc2C(=O)O)cc1 the Kb [1] was 316 nM, the pA10 [2] was 5.8 and the Activity (Rattus norvegicus [3]) was 20.3 mmHg.
CCOc1nc2cccc(C(=O)O)c2n1Cc1ccc(-c2ccccc2-c2nnn[nH]2)cc1 was tested, and the Kb [1] was 10 nM, the pA10 [2] was 7.1 and the Activity (Rattus norvegicus [4]) was 31.8 mmHg.
With CCCCc1nc2cc(N)ccc2n1Cc1ccc(-c2ccccc2C(=O)O)cc1 the Kb [1] was 15.8 nM, the pA10 [2] was 7 and the Activity (Rattus norvegicus [3]) was 33.3 mmHg.
CCCCc1nc2cc(NC(C)=O)ccc2n1Cc1ccc(-c2ccccc2C(=O)O)cc1 showed a Kb [1] of 10 nM, a pA10 [2] of 5.9 and an Activity (Rattus norvegicus [3]) of 33.5 mmHg.
Molecule CCCCc1nc2cc(NC(=O)c3ccccc3)ccc2n1Cc1ccc(-c2ccccc2C(=O)O)cc1 has a Kb [1] of 251 nM, a pA10 [2] of 6 and an Activity (Rattus norvegicus [3]) of 19.8 mmHg.
For CCCCc1nc2cc(NC(=O)c3ccc(Cl)cc3)ccc2n1Cc1ccc(-c2ccccc2C(=O)O)cc1, the Kb [1] was 631 nM, the pA10 [2] was 5.4 and the Activity (Rattus norvegicus [3]) was 12 mmHg.
In the case of CCCCc1nc2cc(NC(=O)CCC)ccc2n1Cc1ccc(-c2ccccc2C(=O)O)cc1, the Kb [1] is reported as 79.4 nM, the pA10 [2] is reported as 4.4 and the Activity (Rattus norvegicus [3]) is reported as 26.4 mmHg.
